Experimental findings from article PMC8978659 (RSC Advances, 2021) are described below.

Molecules are shown by their SMILES.

This data set deals with RAW264.7 cells. The data set can be described thus: Cytotoxicity test, CCK-8. To be noted: 10 μM, 48 h, CCK-8, OD 450 nm, duplicate independent experiments. In kind it is cell-based. In a few lines:
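RAW264.7 cells seeded at 1 × 10^5 per mL and exposed for 48 h to test compound at 0, 1.25, 2.5, 5 and 10 μM. CCK-8 reagent added, then 4 h at 37 °C protected from light. Absorbance read at 450 nm. Survival rate = OD of treated / OD of blank control; cytotoxic effect = 1 − survival rate.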

`NCC1CC(=S)N2CC3CCCN4CCCC(C34)C2C1` (stereo not shown) [M19, 13-Aminomethyl-15-thiomatrine]: the cell viability inhibition entry is “about 20%”.
